Assay outcomes deposited in PubChem by Sanford-Burnham Center for Chemical Genomics.
SENP1 FRET inh = inhibitors of human SENP1 SUMO protease catalytic domain; actives 0.21% (n = 360,000); inhibition, % at 10 µM; Q9P0U3; AID 624204; recombinant SENP1 catalytic domain, CyPet-SUMO1-YPet FRET cleavage;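 active means inhibition at least 30% at 10 µM, raw YFP signal under a set limit, fluorescence ratio 0.5 to 1.5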;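 further: 0% = enzyme with DMSO and 100% = no enzyme wells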
Target sequence (Q9P0U3 419-644 limits assumed): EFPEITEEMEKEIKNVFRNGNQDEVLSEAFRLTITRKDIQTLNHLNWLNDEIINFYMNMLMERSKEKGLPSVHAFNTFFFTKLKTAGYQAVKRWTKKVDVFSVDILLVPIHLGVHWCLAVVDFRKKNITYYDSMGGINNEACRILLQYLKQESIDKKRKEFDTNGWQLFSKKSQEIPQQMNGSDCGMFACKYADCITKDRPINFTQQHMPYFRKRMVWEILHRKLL
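Test system: human SENP1 catalytic domain; medium: Tris pH 8 buffer plus EDTA, NaCl, BME, BSA, NP40, catalase; incubation: 50 min reaction at room temperature; technique: FRET, CFP and YFP emission; controls: no-enzyme low control and enzyme-plus-DMSO high control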
SENP8 block-1 = inhibitors of human SENP8 protease; Q96LD8; recombinant SENP8, Nedd8 substrate fluorescence; inhibition, % at 20 µM; actives 0.64% (n = 360,000); in the data active means inhibition mostly above about 40%, no sharp cut-off; inactive means mostly below about 27%
SENP6 block = inhibitors of human SENP6 protease; AID 2599; actives 1.8% (n = 330,000); Recombinant SENP6 catalytic domain, aminoluciferin luminescence; Q9GZR1; inhibition, % at 10 µM;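 active means inhibition above about 50% at the single tested dose, limit read from the data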;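 further: plate controls were DMSO wells with enzyme for no effect and DMSO wells lacking enzyme for full effect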
SENP8 block-2 = inhibitors of human SENP8 protease; Q96LD8; purified SENP8, Z-RLRGG-aminoluciferin cleavage, luminescence; inhibition, % at 10 µM; actives 1.2% (n = 330,000); in the data active means inhibition above about 50%
Apaf1 inhib = blocks human Apaf-1 apoptosome activity. reconstituted apoptosome caspase-3 activity, DEVD-Rh110 fluorescence. inhibition, % at 20 µM. actives 0.71% (n = 330,000). AID 489030; active means inhibition of at least 40% at 20 µM;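 further: plate controls were DMSO wells for no effect and DEVD-CHO caspase inhibitor wells for full effect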
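Medium: Hepes buffer, pH 7.5 / System: biochemical Apaf-1 apoptosome reconstitution / Measured by: Rh110 fluorescence, excitation 480 nm, emission 540 nm / Times: compound with Apaf-1, dATP, procaspase-3 30 min, then 50 min reaction, room temperature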
SENP7 block = inhibitors of human SENP7 protease; Q9BQF6; recombinant SENP7, Z-RLRGG-aminoluciferin luminescence, 40 min; inhibition, % at 5 µM; actives 1.5% (n = 330,000);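 active means inhibition above about 50% at the single test dose, limit read from the data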;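 further: plate controls were DMSO with enzyme for no effect and no enzyme buffer wells for full effect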
Target sequence (Q9BQF6 706-1050 limits assumed): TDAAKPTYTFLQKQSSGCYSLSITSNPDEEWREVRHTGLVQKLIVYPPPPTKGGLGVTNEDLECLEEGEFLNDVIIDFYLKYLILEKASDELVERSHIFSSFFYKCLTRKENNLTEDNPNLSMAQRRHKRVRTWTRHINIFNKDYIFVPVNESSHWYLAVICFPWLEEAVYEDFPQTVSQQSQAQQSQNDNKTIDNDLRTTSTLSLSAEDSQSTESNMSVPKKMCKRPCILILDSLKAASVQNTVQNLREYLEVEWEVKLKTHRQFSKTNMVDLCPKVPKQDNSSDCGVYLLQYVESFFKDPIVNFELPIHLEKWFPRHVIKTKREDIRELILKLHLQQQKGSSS
SENP8 conf = confirmation of human SENP8 protease inhibitors | actives 40% (n = 6,200) | inhibition, % at 12.5 µM | Recombinant SENP8, Z-RLRGG-aminoluciferin luminescence, 60 min | shares compounds with SENP7 block;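 active means mean inhibition across replicates above about 50%, limit read from the data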
SENP6 conf = confirmation of human SENP6 protease inhibitors; AID 488915; recombinant SENP6, Z-RLRGG-aminoluciferin luminescence; actives 58% (n = 6,200); inhibition, % at 12.5 µM; shares compounds with SENP7 block
SENP7 confirm = human SENP7 inhibition, confirmed; shares compounds with SENP7 block; recombinant SENP7, Z-RLRGG-aminoluciferin luminescence, 40 min; inhibition, % at 12.5 µM; actives 69% (n = 6,200); AID 488917
Casp3 select = caspase-3 inhibition (SENP selectivity assay). shares compounds with SENP7 block. purified caspase-3, Z-DEVD-aminoluciferin luminescence, 60 min. inhibition, % at 12.5 µM. actives 60% (n = 6,200);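 active means mean inhibition above about 50%, limit read from the data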;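 further: plate controls were enzyme with DMSO for no effect and wells without caspase-3 for full effect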
Luc interf = interferes with luciferase luminescence in SENP counter-screen; shares compounds with SENP7 block; Pre-incubated SENP8/Z-RLRGG-aminoluciferin, luciferase luminescence interference; inhibition, % at 12.5 µM; actives 39% (n = 6,200);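 active means mean inhibition above about 50% when retested at one dose, limit read from the data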;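 further: plate controls were DMSO wells with completed reaction for no effect and substrate without enzyme for full effect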
* = called active by the depositor. Only some compounds are listed: those with a hit (about 2.9% of all), similar ones and a draw of the others.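 How the source made its calls, unless noted: active means mean inhibition above about 50% in the one-dose retest (limit read from the data); inactive means the rest.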

Screening Cc1ccc(S(=O)(=O)Nc2ccccc2C(C(=O)OC(C)(C)C)C(=O)OC(C)(C)C)cc1 returned SENP1 FRET inh -0.1 and SENP8 block-1 6.5.
`O=C(Nc1cccc(O)c1)c1noc2c1CCCCC2` gave SENP1 FRET inh 2.9, SENP8 block-1 -6.7, SENP6 block 96.2*, SENP8 block-2 92.1*, Apaf1 inhib -9.9, SENP7 block 94.6*, SENP8 conf 95.6*, SENP6 conf 95.9*, SENP7 confirm 102.2*, Casp3 select 95.9* and Luc interf 92.6*.
For O=C(COC(=O)CC1SC(N2CCCC2)=NC1=O)Nc1ccc(Br)cc1 (centres undefined) the results were SENP1 FRET inh 0.3, SENP8 block-1 13.3, SENP6 block -3.7, SENP8 block-2 -6.6, Apaf1 inhib 6.2 and SENP7 block 4.5.
`N#CCCCC#Cc1ccc2c(c1)COc1c3ccccc3nn1-2` gave SENP1 FRET inh 0.8, SENP8 block-1 13.0, SENP6 block 93.2*, SENP8 block-2 90.3*, Apaf1 inhib 23.9, SENP7 block 89.1*, SENP8 conf 51.1*, SENP6 conf 96.1*, SENP7 confirm 65.8*, Casp3 select 67.8* and Luc interf 12.7.
COc1ccc(C(=O)/C=C/Nc2ccccn2)c(OC)c1 was read as SENP1 FRET inh -32.0, SENP8 block-1 -331.9, SENP6 block 2.7, SENP8 block-2 -1.4, Apaf1 inhib 6.2 and SENP7 block 13.7.
COc1ccc(N(CC(=O)NCc2ccncc2)S(=O)(=O)c2ccc(C)c([N+](=O)[O-])c2)cc1 was read as SENP1 FRET inh 0.5, SENP8 block-1 21.6, SENP6 block 85.5*, SENP8 block-2 -0.1, Apaf1 inhib -16.9, SENP7 block 0.9, SENP8 conf -1.8, SENP6 conf -0.3, SENP7 confirm -2.2, Casp3 select -1.4 and Luc interf 0.2.
For CCCCC#Cc1ccc2c(c1)COc1c3ccccc3nn1-2 the results were SENP1 FRET inh -3.0, SENP8 block-1 -1.8, SENP6 block 84.7*, SENP8 block-2 79.2*, Apaf1 inhib 2.7, SENP7 block 81.0*, SENP8 conf 22.1, SENP6 conf 34.0, SENP7 confirm 33.4, Casp3 select 67.4* and Luc interf 10.5.
For COCc1c(C(=O)NC2CCCCC2)sc2cccc(F)c12 the results were SENP1 FRET inh -0.5, SENP8 block-1 11.6, SENP6 block -6.1, SENP8 block-2 0.8, Apaf1 inhib 7.9 and SENP7 block 3.7.
CN(C)CCNC=C(C(=O)Nc1ccc(Cl)cc1Cl)C(=O)Nc1ccc(Cl)cc1Cl was read as SENP1 FRET inh -5.5, SENP8 block-1 22.2, SENP6 block 2.4, SENP8 block-2 -13.3, Apaf1 inhib 9.1 and SENP7 block 11.0.
Nc1nc(Nc2ccccc2)nc2ccccc12 was read as SENP1 FRET inh 3.4, SENP8 block-1 17.6, SENP6 block 93.8*, SENP8 block-2 91.4*, Apaf1 inhib 0.2, SENP7 block 97.4*, SENP8 conf 97.2*, SENP6 conf 97.8*, SENP7 confirm 102.6*, Casp3 select 96.8* and Luc interf 96.5*.
Screening CS(=O)(=O)c1ccc2nc(NC(=O)c3cccs3)sc2c1 returned SENP1 FRET inh 0.2, SENP8 block-1 -354.5, SENP6 block 90.5*, SENP8 block-2 83.7*, Apaf1 inhib -2.5, SENP7 block 88.6*, SENP8 conf -30.4, SENP6 conf 78.6*, SENP7 confirm 95.0*, Casp3 select 88.2* and Luc interf 59.8*.
For Cc1cc(-c2nc(-c3ccncc3)no2)ccc1[N+](=O)[O-] the results were SENP1 FRET inh 0.9, SENP8 block-1 12.9, SENP6 block 59.5*, SENP8 block-2 54.5*, Apaf1 inhib 5.3, SENP7 block 60.7*, SENP8 conf 8.7, SENP6 conf 8.6, SENP7 confirm 16.2, Casp3 select 11.7 and Luc interf 11.3.
Nc1cc(-c2ccc(Cl)cc2)nn1-c1ccccc1 was read as SENP1 FRET inh -0.5, SENP8 block-1 -2.2, SENP6 block 33.8, SENP8 block-2 48.0, Apaf1 inhib 4.7, SENP7 block 62.9*, SENP8 conf 36.0, SENP6 conf 38.4, SENP7 confirm 80.0*, Casp3 select 53.3* and Luc interf 71.1*.
Screening O=C(Nc1ccccc1)N1CCC(C(=O)N2CCCC(C(F)(F)F)C2)CC1 (centres undefined) returned SENP1 FRET inh 1.3, SENP8 block-1 9.3, SENP6 block -1.4, SENP8 block-2 3.1, Apaf1 inhib 5.8 and SENP7 block 2.7.
`Cc1ccc(/C=N/OC(=O)c2nn(C)cc2Cl)cc1` gave SENP1 FRET inh -1.1, SENP8 block-1 8.0, SENP6 block 66.5*, SENP8 block-2 50.1*, Apaf1 inhib -2.9, SENP7 block 66.2*, SENP8 conf -5.2, SENP6 conf 20.7, SENP7 confirm 61.8*, Casp3 select 33.9 and Luc interf 49.0.
Screening CC(C)NC(=O)C1(C)CCN1C(=O)c1ccc(F)c(Cl)c1 (centres undefined) returned SENP1 FRET inh -0.3 and SENP8 block-1 0.5.
For COc1cccc2oc3cc(C#CC4(O)CCCCC4)ccc3c(=O)c12 the results were SENP1 FRET inh -3.6, SENP8 block-1 -355.2, SENP6 block 80.9*, SENP8 block-2 83.9*, Apaf1 inhib 38.3, SENP7 block 84.1*, SENP8 conf 89.1*, SENP6 conf 89.4*, SENP7 confirm 97.4*, Casp3 select 71.9* and Luc interf 54.7*.
O=S(=O)(Nc1cccc(S(=O)(=O)N2CCCCC2)c1)c1ccccc1F was read as SENP1 FRET inh 2.5, SENP8 block-1 0.9, SENP6 block 2.2, SENP8 block-2 9.0, Apaf1 inhib -1.9 and SENP7 block 2.6.
Screening Cc1cccc(NC(=S)NNc2cccc(Cl)c2)c1 returned SENP1 FRET inh 1.0, SENP8 block-1 -1.0, SENP6 block -20.8, SENP8 block-2 -8.8, Apaf1 inhib 18.7 and SENP7 block 2.0.
Screening COc1cc(OC)c2c(-c3ccccc3)cc(=O)oc2c1C(CC(=O)N1CCOCC1)c1ccc2c(c1)OCO2 (centres undefined) returned SENP1 FRET inh -3.8, SENP8 block-1 -49.8, SENP6 block -16.2, SENP8 block-2 -5.8, Apaf1 inhib 18.2 and SENP7 block 2.0.
